Experiment [1] concerns the target T1, Glutamate NMDA receptor; GRIN1/GRIN2A (Homo sapiens, UniProt Q05586+Q12879). Nature of the experiment: Antagonist activity against NR1-1a/NR2A NMDA receptor (unknown origin) expressed in mouse recombinant L(tk-) cells assessed as inhibition of glycine and glutamate induced excitotoxicity incubated for 12 hrs by LDH assay. The experiment is classed as cell-based. The essentials:
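Mouse fibroblast L(tk-) cells stably carrying a dexamethasone-inducible vector encoding GluN1a and GluN2A. Receptor expression was induced with dexamethasone in the presence of ketamine to limit cell damage. Cells were exposed to (S)-glutamate, glycine and a range of test concentrations for 12 h. Cell death was read as LDH released from lysed cells, measured by formazan dye formation.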

Experiment [2] in a line: Displacement of [3H]MK801 from NMDA receptor PCP binding site in guinea pig brain cortex membranes incubated for 120 mins by scintillation counting method. The experiment is classed as cell membranes, Cavia porcellus.
Experiment [3] concerns the target Sigma non-opioid intracellular receptor 1 (Cavia porcellus, UniProt Q60492). The experiment is described as follows: Displacement of [3H]-(+)-pentazocine from sigma 1 receptor in guinea pig brain membranes incubated for 120 mins by scintillation counting method in the presence of pentazocine. The experiment is classed as cell membranes, Membrane. In general terms: Displacement assays read how much labelled ligand stays bound in the presence of the test substance.

A short description of experiment [4]: Displacement of [3H]DTG from sigma2 receptor in rat liver membranes incubated for 120 mins by scintillation counting method in presence of pentazocine. The experiment is classed as cell membranes, Membrane. Summed up: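 σ2 binding on rat liver membranes using the nonselective radioligand [3H]-DTG. […] Nonspecific binding defined with 10 µM unlabelled DTG. Affinity reported as Ki.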

Experiment [5] concerns Mus musculus. The experiment is described as follows: Potentiation of morphine-induced antinociception in CD-1 mouse assessed as increase in latency time at 50 mg/kg, sc dosed 30 mins before morphine injection and measured 60 mins post morphine injection by hot plate test. The experiment is classed as functional, organism-based. For orientation: Thermal pain tests record how soon the animal reacts.

The test system of experiment [6] is Mus musculus. Nature of the experiment: Antinociceptive activity in CD-1 mouse assessed as increase in latency time at 50 mg/kg, sc incubated for 30 mins by hot plate test. The experiment is classed as functional, organism-based. The essentials: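 Hot plate test in mice with test compound given alone s.c. at doses up to 50 mg/kg. Reaction latency read out as %MPE.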

In experiment [7] the test system is Mus musculus. Nature of the experiment: Potentiation of morphine-induced antinociception in CD-1 mouse assessed as increase in latency time at 30 mg/kg, sc dosed 30 mins before morphine injection and measured 30 to 90 mins post morphine injection by hot plate test. The experiment is classed as functional, organism-based.
The nature of experiment [8]: Selectivity index, ratio of Ki for sigma2 receptor in rat liver membranes to Ki for sigma 1 receptor in guinea pig brain membranes. The experiment is classed as cell membranes.
Experiment [9] concerns the target T1, Glutamate NMDA receptor; GRIN1/GRIN2A. Nature of the experiment: Binding affinity to NMDA receptor (unknown origin). The experiment is classed as protein-complex assay. Summed up:
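PCP site of the NMDA receptor in pig brain cortex membranes. Competition binding against [3H]-(+)-MK-801. Nonspecific binding was defined with a large excess of unlabelled (+)-MK-801. Values are reported as Ki.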

As a reminder, the IC50 is the concentration at which inhibition is half-maximal. By Ki is commonly meant a measure of affinity in units of concentration, obtained from inhibition or displacement.

Active and inactive are the calls of the source. No cut-off for these calls is given here.

Sequence of Sigma non-opioid intracellular receptor 1 (Q60492 whole entry): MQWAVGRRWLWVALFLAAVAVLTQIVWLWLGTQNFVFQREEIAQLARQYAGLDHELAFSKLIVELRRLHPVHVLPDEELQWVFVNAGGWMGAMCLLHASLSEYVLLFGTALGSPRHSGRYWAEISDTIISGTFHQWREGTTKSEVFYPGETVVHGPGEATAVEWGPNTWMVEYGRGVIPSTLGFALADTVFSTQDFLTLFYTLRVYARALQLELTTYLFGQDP
T1 sequence (Q12879 whole entry, other chains not shown): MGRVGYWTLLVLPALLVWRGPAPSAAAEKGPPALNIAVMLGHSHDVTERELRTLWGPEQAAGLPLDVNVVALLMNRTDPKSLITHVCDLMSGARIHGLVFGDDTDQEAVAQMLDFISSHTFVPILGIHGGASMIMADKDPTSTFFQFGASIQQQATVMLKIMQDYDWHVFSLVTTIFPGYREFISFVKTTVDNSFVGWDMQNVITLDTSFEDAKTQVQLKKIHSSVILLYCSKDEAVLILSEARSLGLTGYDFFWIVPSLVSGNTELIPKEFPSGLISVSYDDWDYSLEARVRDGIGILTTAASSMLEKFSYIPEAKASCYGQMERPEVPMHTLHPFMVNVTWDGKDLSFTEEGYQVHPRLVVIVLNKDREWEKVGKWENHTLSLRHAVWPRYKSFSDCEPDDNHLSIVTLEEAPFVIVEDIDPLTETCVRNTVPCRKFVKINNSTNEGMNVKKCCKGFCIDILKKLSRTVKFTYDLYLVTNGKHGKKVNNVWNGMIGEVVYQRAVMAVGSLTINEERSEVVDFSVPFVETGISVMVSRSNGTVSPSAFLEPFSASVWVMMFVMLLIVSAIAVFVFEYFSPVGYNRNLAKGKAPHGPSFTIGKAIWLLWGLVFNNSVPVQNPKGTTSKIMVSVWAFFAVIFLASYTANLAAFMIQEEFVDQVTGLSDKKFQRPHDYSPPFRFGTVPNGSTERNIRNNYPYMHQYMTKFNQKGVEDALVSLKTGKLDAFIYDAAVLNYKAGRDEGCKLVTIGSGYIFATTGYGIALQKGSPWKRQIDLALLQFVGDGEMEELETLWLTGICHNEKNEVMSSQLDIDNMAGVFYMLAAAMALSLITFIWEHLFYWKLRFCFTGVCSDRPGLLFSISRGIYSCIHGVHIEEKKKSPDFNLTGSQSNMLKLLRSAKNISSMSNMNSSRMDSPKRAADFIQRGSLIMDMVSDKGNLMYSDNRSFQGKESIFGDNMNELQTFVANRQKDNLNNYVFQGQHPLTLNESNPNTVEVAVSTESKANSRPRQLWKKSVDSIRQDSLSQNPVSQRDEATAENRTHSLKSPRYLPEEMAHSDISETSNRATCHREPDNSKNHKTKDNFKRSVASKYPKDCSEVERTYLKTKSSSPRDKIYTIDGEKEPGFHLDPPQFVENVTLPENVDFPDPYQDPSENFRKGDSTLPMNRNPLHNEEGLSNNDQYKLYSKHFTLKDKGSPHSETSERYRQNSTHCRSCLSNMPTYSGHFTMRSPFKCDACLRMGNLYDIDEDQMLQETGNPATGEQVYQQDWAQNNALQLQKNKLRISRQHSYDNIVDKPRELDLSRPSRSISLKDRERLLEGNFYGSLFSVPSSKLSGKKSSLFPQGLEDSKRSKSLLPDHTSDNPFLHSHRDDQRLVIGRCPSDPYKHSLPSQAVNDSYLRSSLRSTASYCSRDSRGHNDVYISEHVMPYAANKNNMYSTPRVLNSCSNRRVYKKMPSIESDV

In the case of `NCC1COCC(c2ccccc2)(c2ccccc2)O1` (stereo not given), the IC50 in experiment [1] is 24.2 nM. The Ki in experiment [2] is 712 nM; in experiment [3] it was greater than 10000 nM; in experiment [4], 5800 nM.
Take `NCCC1COCC(c2ccccc2)(c2ccccc2)O1` (stereo not given): the Ki in [2], in experiment [3] and in [4] was greater than 10000 nM in each case.
With `NCC1COC(c2ccccc2)(c2ccccc2)CO1` (stereo not given), the Ki was greater than 10000 nM in experiment [2], 1400 nM in experiment [3] and greater than 10000 nM in experiment [4].
`NCCC1COC(c2ccccc2)(c2ccccc2)CO1` (stereo not given): the Ki in experiment [2], in [3] and in experiment [4] was greater than 10000 nM in each case.
Turning to `c1ccc(CNCC2COCC(c3ccccc3)(c3ccccc3)O2)cc1` (stereo not given), the results for the Ki in experiment [2], in experiment [3] and in experiment [4] were greater than 10000 nM, 4900 nM and 1600 nM, respectively.
As for `c1ccc(CNCCC2COCC(c3ccccc3)(c3ccccc3)O2)cc1` (stereo not given), the Ki is greater than 10000 nM in experiment [2], 502 nM in [3] and greater than 10000 nM in experiment [4].
Turning to `c1ccc(CNCC2COC(c3ccccc3)(c3ccccc3)CO2)cc1` (stereo not given), the Ki in experiment [2] was greater than 10000 nM; in experiment [3], 7.37 nM; in experiment [4], 1000 nM. Further, in the experiment on Mus musculus [5], the result was Active. For the same compound, the outcome in the experiment with Mus musculus [6] and with Mus musculus [7] was inactive. Besides, the Ratio Ki in [8] was found to be 136.
For the compound `c1ccc(CNCCC2COC(c3ccccc3)(c3ccccc3)CO2)cc1` (stereo not given), the inhibitory constant (Ki) in experiment [2] was greater than 10000 nM; in experiment [3], 297 nM; in experiment [4], 841 nM.
For `c1ccc(CNCC2CCOC(c3ccccc3)(c3ccccc3)O2)cc1` (stereo not given) the same measures were greater than 10000 nM, 3000 nM and 111 nM.
For the compound `NC[C@@H]1COC[C@H](c2ccccc2)O1` (racemic), the Ki in [2], in [3] and in [4] was greater than 10000 nM throughout.
Turning to `NC[C@H]1COC[C@H](c2ccccc2)O1` (racemic), the Ki in [2], in experiment [3] and in experiment [4] was greater than 10000 nM throughout.
Consider `CC[C@]1(c2ccccc2)COC[C@@H](CN)O1` (racemic), for which the Ki in experiment [2], in experiment [3] and in [4] was greater than 10000 nM throughout.
For `CC[C@]1(c2ccccc2)COC[C@H](CN)O1` (racemic), the Ki in experiment [2], in [3] and in experiment [4] was greater than 10000 nM each time.
With `NC[C@@H]1COC[C@@](c2ccccc2)(C2CCCCC2)O1` (racemic), the IC50 in experiment [1] came to 71.2 nM. Further, the Ki is 893 nM in [2], greater than 10000 nM in experiment [3] and greater than 10000 nM in experiment [4].
With `NC[C@H]1COC[C@@](c2ccccc2)(C2CCCCC2)O1` (racemic), the IC50 in experiment [1] worked out at 17.7 nM. In addition, the Ki is 413 nM in experiment [2], greater than 10000 nM in [3] and 2500 nM in experiment [4].
For `NC[C@@H]1CO[C@H](c2ccccc2)CO1` (racemic), the Ki in experiment [2], in [3] and in experiment [4] was greater than 10000 nM throughout.
Take `NC[C@H]1CO[C@H](c2ccccc2)CO1` (racemic): the Ki in experiment [2], in experiment [3] and in [4] was greater than 10000 nM throughout.
With `c1ccc(CNC[C@@H]2COC[C@H](c3ccccc3)O2)cc1` (racemic), the Ki in experiment [2] is greater than 10000 nM; in experiment [3], 155 nM; in experiment [4], greater than 10000 nM.
For the compound `c1ccc(CNC[C@H]2COC[C@H](c3ccccc3)O2)cc1` (racemic), the figures for the Ki in [2], in [3] and in experiment [4] were greater than 10000 nM, 542 nM and 4300 nM, respectively.
For `CC[C@]1(c2ccccc2)COC[C@@H](CNCc2ccccc2)O1` (racemic), in that order: greater than 10000 nM, 543 nM and greater than 10000 nM.
For `CC[C@]1(c2ccccc2)COC[C@H](CNCc2ccccc2)O1` (racemic), in that order: greater than 10000 nM, 607 nM and greater than 10000 nM.
Turning to `c1ccc(CNC[C@@H]2COC[C@@](c3ccccc3)(C3CCCCC3)O2)cc1` (racemic), the Ki in experiment [2] is greater than 10000 nM; in experiment [3], 1500 nM; in experiment [4], 4900 nM.
For `c1ccc(CNC[C@H]2COC[C@@](c3ccccc3)(C3CCCCC3)O2)cc1` (racemic) the same measures were greater than 10000 nM, 2700 nM and greater than 10000 nM.
For `c1ccc(CNC[C@@H]2CO[C@H](c3ccccc3)CO2)cc1` (racemic) the same measures were greater than 10000 nM, 192 nM and 698 nM.
For `c1ccc(CNC[C@@H]2CO[C@@H](c3ccccc3)CO2)cc1` (racemic), the figures for the Ki in experiment [2], in [3] and in experiment [4] were greater than 10000 nM, 37 nM and greater than 10000 nM, respectively. Further, the Ratio Ki in experiment [8] was greater than 270.
Consider `c1ccc(CNC[C@@H]2CCO[C@H](c3ccccc3)O2)cc1` (racemic), for which the Ki is greater than 10000 nM in experiment [2], 314 nM in experiment [3] and 174 nM in [4].
On to `c1ccc(C2(c3ccccc3)OC[C@H]([C@@H]3CCCCN3)O2)cc1` [DEXOXADROL], for which the IC50 in [1] turned out to be 9.7 nM. Also, the Ki in experiment [9] was […].
Consider `Cc1ccccc1NC(=N)Nc1ccccc1C` [DITOLYLGUANIDINE], for which the Ki in experiment [4] worked out at 64 nM.
As to `CN[C@]1(c2ccccc2Cl)CCCCC1=O` [ESKETAMINE], the IC50 in experiment [1] was 11.4 nM. Also, in experiment [2], the inhibition constant Ki was 419 nM.
Take `CC[C@]1(c2ccccc2)OC[C@H]([C@@H]2CCCCN2)O1` [ETOXADROL]: the Ki in experiment [2] and in [9] was 22 nM throughout.
In the case of `c1ccc(C2(N3CCCCC3)CCCCC2)cc1` [PHENCYCLIDINE], the IC50 in experiment [1] amounted to 11.8 nM. In [2], the Ki is 28 nM.
